Source: ChEMBL document CHEMBL1127574, “Design and synthesis of ellipticinium salts and 1,2-dihydroellipticines with high selectivities against human CNS cancers in vitro” (1994)

Key:
Format in all cases: functional
Settings in all cases: Homo sapiens
IGROV-1 = experiment: Tested in vitro for cytotoxicity in IGROV1 cell lines
Outline: (§1)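 Compounds dissolved in DMSO, then diluted 500-fold into aqueous medium. The resulting aqueous solutions or suspensions were added to the cultured human tumour cell lines, and the cells were exposed for 48 h. Growth was read colorimetrically in one of two ways: a metabolic assay in which viable cells reduce a tetrazolium salt to a formazan dye, or a protein stain for total cellular protein.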

Malme-3M = experiment: Tested in vitro for cytotoxicity in MALME-3M; outline: as §1
DMS-114 = experiment: Tested in vitro for cytotoxicity in DMS114 cell lines; outline: as §1
A549 = experiment: Tested in vitro for cytotoxicity in A549/ATCC cell lines; outline: as §1
SF-268 = experiment: Tested in vitro for cytotoxicity in SF-268 cell lines; outline: as §1
CCRF-CEM = experiment: Tested in vitro for cytotoxicity in CCRF-CEM cell lines; outline: as §1
COLO 205 = experiment: Tested in vitro for cytotoxicity in COLO 205 cell lines; outline: as §1
CAKI-1 = experiment: Tested in vitro for cytotoxicity in CAKI-1 cell lines; outline: as §1

Compound | GI50 (IGROV-1) | GI50 (Malme-3M) | GI50 (DMS-114) | GI50 (A549) | GI50 (SF-268) | GI50 (CCRF-CEM) | GI50 (COLO 205) | GI50 (CAKI-1)
Cc1c2cc[n+](CC(=O)O)cc2c(C)c2c1[nH]c1ccccc12 | > 100 µM | 26.3 µM | 76.8 µM | 77.3 µM | 97.1 µM | > 100 µM | > 100 µM | 
COC[n+]1ccc2c(C)c3[nH]c4ccccc4c3c(C)c2c1 | 9.2 µM | 0.647 µM | 2.28 µM | 1.79 µM | 0.679 µM | 14.6 µM | 4.7 µM | 19.2 µM
